MrgX1 antag: human MrgX1 receptor antagonism, primary screen. B-score at 10 µM. Q96LB2. AID 588676. actives 1.3% (n = 310,000). MRGX1-HEK293 calcium flux, Fluo-4, BAM8-22 antagonism; hits give low values;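 active = calcium-response B-score plate-corrected more than 3 library SD below zero, starting fluorescence within 5 deviations, no agonist response on first addition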;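 also: peak minus trough fluorescence over baseline after final BAM8-22 challenge near maximal dose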
Target sequence (Q96LB2 whole entry, looked up): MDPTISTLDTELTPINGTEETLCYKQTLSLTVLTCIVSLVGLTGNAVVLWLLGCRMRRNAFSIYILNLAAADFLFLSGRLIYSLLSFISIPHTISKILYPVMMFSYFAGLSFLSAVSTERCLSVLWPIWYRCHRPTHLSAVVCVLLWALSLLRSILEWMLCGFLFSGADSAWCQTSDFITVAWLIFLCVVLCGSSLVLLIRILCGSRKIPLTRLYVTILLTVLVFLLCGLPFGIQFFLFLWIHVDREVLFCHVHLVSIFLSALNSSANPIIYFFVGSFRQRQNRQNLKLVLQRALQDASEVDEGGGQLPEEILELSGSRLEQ
MrgX1 agonist: activates human MrgX1 receptor signaling; Q96LB2; MrgX1-HEK293 cells, Fluo-4 calcium fluorescence, agonist mode; hits give high values; B-score at 10 µM; actives 0.44% (n = 310,000);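 active = calcium response B-score plate-corrected fluorescence ratio at least 3 library SD, with starting fluorescence B-score inside 5 SD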
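Assay system: MrgX1-expressing HEK293 cells / Amount: fifteen thousand cells per well / Doses: test compound in the initial addition of three / Timing: cells plated overnight, dye loaded 0.5 h 37 °C, 0.5 h room temperature / Technique: kinetic calcium dye fluorescence, Fluo-4 NW / Control set: positive and negative controls per plate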
RGS4 act: RGS4 potentiation or activation | HEK293 M3R/inducible RGS4, carbachol calcium flux Fluo4; hits give low values | actives 0.92% (n = 310,000) | B-score at 10 µM;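 active = B-score of the integrated calcium signal more than 4 SD below the library mean, with starting fluorescence not abnormally high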;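 also: negative B-score means reduced calcium response which marks RGS4 activation or potentiation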
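Reagent: ECmax carbachol challenge; Test system: M3R-expressing HEK293 line, RGS4 induced by doxycycline; Schedule: overnight RGS4 induction, 30 min dye load 37 °C, 20 min compound RT; Detection: calcium dye Fluo4 fluorescence; Read-out: Agonist-evoked peak-minus-minimum fluorescence over baseline, integrated ratio, B score.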
MrgX1 PAM: allosterically activates human MrgX1 receptor signaling | B-score at 10 µM | MrgX1-HEK293, Fluo-4 calcium flux, FDSS; hits give high values | Q96LB2 | actives 0.63% (n = 310,000);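 active = plate-corrected calcium response at least 3 library SD above typical, normal starting fluorescence, not activating the receptor alone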;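 also: compound read alongside a low EC10 to EC30 dose of BAM8-22 agonist; peak minus trough fluorescence over baseline measured at the second addition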
RGS4 inh: inhibitors of human RGS4 | actives 0.45% (n = 310,000) | HEK293 M3R/RGS4 inducible, Fluo-4 calcium flux; hits give high values; triggered by carbachol at its EC20 | B-score at 10 µM | AID 463165 | P49798;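 active = B-score, a plate-corrected calcium signal, over three deviations above library mean, with baseline fluorescence within five deviations of library mean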;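 also: RGS4 expression induced by doxycycline in cells with stable M3 receptor; B-score is computed from the integrated fluorescence ratio over baseline after carbachol; higher B-score means a larger calcium signal and so more RGS4 inhibition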
Target sequence (P49798 whole entry, looked up): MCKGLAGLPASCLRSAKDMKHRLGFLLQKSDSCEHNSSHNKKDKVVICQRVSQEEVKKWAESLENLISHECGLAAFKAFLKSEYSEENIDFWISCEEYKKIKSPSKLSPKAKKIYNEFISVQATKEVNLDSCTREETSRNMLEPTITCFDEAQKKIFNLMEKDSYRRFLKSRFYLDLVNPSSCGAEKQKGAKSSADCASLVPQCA
MrgX1 allo conf: confirmation of human MrgX1 receptor positive allosteric modulators | shares compounds with MrgX1 PAM | MrgX1-HEK293, Fluo-4 calcium fluorescence, FDSS | activation (ratio percentage), % at 10 µM | actives 13% (n = 1,200);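 active = ratio at least 3 SD above the weak peptide control, stable starting fluorescence, no direct agonism earlier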;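 also: compound followed by low BAM8-22 agonist challenge near EC20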
HEK293 Ca flux: MrgX1 antagonist counter-screen hit in parental HEK293 cells; shares compounds with MrgX1 antag; Fluo-4 calcium fluorescence, FDSS; fluorescence ratio F(max-min)/F0 at 10 µM; actives 2% (n = 4,000); AID 624111;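 active = duplicate-averaged calcium fluorescence ratio at least three times the standard deviation of buffer wells, a nonspecific response in parental cells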
HEK293 Ca counter: activity in parental HEK293 cells without MrgX1 | shares compounds with MrgX1 antag | parental HEK293 calcium flux, Fluo-4 fluorescence ratio; hits give high values | fluorescence ratio F(max-min)/F0 at 10 µM | actives 0.4% (n = 4,000) | AID 624114;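 active = calcium fluorescence ratio, averaged over duplicates, at least 3 SD of the buffer-well ratio, meaning a nonspecific response in receptor-free cells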;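 also: untransfected parental HEK293 lacking MrgX1 used as counterscreen for MrgX1 allosteric activators; fluorescence change taken during the second addition on a kinetic imager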
HEK293 Ca cntr2: counter-screen for MrgX1 activators: effect in parental HEK293 cells. shares compounds with MrgX1 antag. Fluo-4 calcium fluorescence (FDSS); hits give high values. fluorescence ratio F(max-min)/F0 at 10 µM. actives 8.7% (n = 4,000);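 active = calcium fluorescence ratio at least three times the spread of buffer wells, meaning a non-specific response in parental cells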
The depositor's hits bear a star. This is a sample that favours compounds with a hit; in the whole collection about 3.5% have one here.

COC(=O)/C=c1/s/c(=C(/C#N)C(=O)N2CCCCC2)n(-c2ccccc2)c1=O was read as MrgX1 antag inactive, MrgX1 agonist inactive, RGS4 act inactive, MrgX1 PAM inactive and RGS4 inh inactive.
Screening COc1ccc(OC)c(S(=O)(=O)NCc2ccccn2)c1 returned MrgX1 antag inactive, MrgX1 agonist inactive, RGS4 act inactive, MrgX1 PAM inactive and RGS4 inh inactive.
CC(c1ccccc1)N1CCN(C(=O)CCl)CC1 (stereo not given) was read as MrgX1 antag inactive, MrgX1 agonist inactive, RGS4 act inactive, MrgX1 PAM inactive and RGS4 inh inactive.
`O=C(c1ccccc1)N1N=C(C(F)(F)F)CC1(O)c1ccc(F)cc1` (stereo not given) gave MrgX1 antag inactive, MrgX1 agonist inactive, RGS4 act inactive, MrgX1 PAM inactive and RGS4 inh inactive.
Screening O=C1N/C(=C/c2ccc(Br)cc2)C(O)=C1C=NCc1ccccc1 returned MrgX1 antag inactive, MrgX1 agonist inactive, RGS4 act inactive, MrgX1 PAM inactive and RGS4 inh inactive.
O=C(NCCN1CCCCC1)c1cc(Cl)ccc1Cl was read as MrgX1 antag inactive, MrgX1 agonist inactive, RGS4 act inactive, MrgX1 PAM inactive and RGS4 inh inactive.
`O=C(Nc1nccs1)C1C2/C=C\CCCCC21` (stereo not given) gave MrgX1 antag inactive, MrgX1 agonist inactive, RGS4 act inactive, MrgX1 PAM 12*, RGS4 inh inactive, MrgX1 allo conf inactive, HEK293 Ca flux inactive, HEK293 Ca counter inactive and HEK293 Ca cntr2 inactive.
Screening COc1ccc(OC)c(N(CC(=O)N2CCCCC2)S(=O)(=O)c2ccc(OC)c(OC)c2)c1 returned MrgX1 antag inactive, MrgX1 agonist inactive, RGS4 act inactive, MrgX1 PAM inactive and RGS4 inh inactive.
For CC1CC(=O)N(CC(=O)NCc2ccccc2)c2ccccc2S1(=O)=O (stereo not given) the results were MrgX1 antag inactive, MrgX1 agonist inactive, RGS4 act inactive, MrgX1 PAM inactive and RGS4 inh inactive.
Screening O=C(NCc1ccccc1)C1COc2ccccc2O1 (stereo not given) returned MrgX1 antag inactive, MrgX1 agonist inactive, RGS4 act inactive, MrgX1 PAM inactive and RGS4 inh inactive.
Screening Cc1c(-c2ccc(OCc3ccccc3)cc2)nc2ccccc2c1C(=O)O returned MrgX1 antag inactive, MrgX1 agonist inactive, RGS4 act inactive, MrgX1 PAM inactive and RGS4 inh inactive.
Cc1c(OC(C)C(=O)NCCCN2CCOCC2)ccc2c3c(c(=O)oc12)CCCC3 (stereo not given) was read as MrgX1 antag inactive, MrgX1 agonist inactive, RGS4 act inactive, MrgX1 PAM 6.9*, RGS4 inh inactive, MrgX1 allo conf inactive, HEK293 Ca flux inactive, HEK293 Ca counter inactive and HEK293 Ca cntr2 inactive.
Screening CN(C)CCCN(C(=O)c1ccco1)c1nc2ccc(Br)cc2s1 returned MrgX1 antag inactive, MrgX1 agonist inactive, RGS4 act inactive, MrgX1 PAM 6.5*, RGS4 inh inactive, MrgX1 allo conf inactive, HEK293 Ca flux inactive, HEK293 Ca counter inactive and HEK293 Ca cntr2 inactive.
`CC(=O)c1ccc(N2C(=O)C3C(C2=O)C(C(=O)c2ccc(Cl)cc2)N2CCCC32)cc1` (stereo not given) gave RGS4 act inactive and RGS4 inh inactive.
CCc1ccc(Oc2cc(Cl)nc(N)n2)cc1 was read as MrgX1 antag inactive, MrgX1 agonist inactive, RGS4 act inactive, MrgX1 PAM 12*, RGS4 inh inactive, MrgX1 allo conf inactive, HEK293 Ca flux inactive, HEK293 Ca counter inactive and HEK293 Ca cntr2 inactive.
Screening Cc1cc(C)nc(-n2nc(C)c(Sc3ccc(F)cc3)c2N)n1 returned MrgX1 antag inactive, MrgX1 agonist inactive, RGS4 act inactive, MrgX1 PAM 11*, RGS4 inh inactive, MrgX1 allo conf inactive, HEK293 Ca flux inactive, HEK293 Ca counter inactive and HEK293 Ca cntr2 inactive.
CCN(CC)CCOC(=O)c1ccccc1Br was read as MrgX1 antag inactive, MrgX1 agonist inactive, RGS4 act inactive, MrgX1 PAM inactive and RGS4 inh inactive.
For COc1cccc(CNc2ccc(Br)cn2)c1O the results were MrgX1 antag inactive, MrgX1 agonist inactive, RGS4 act inactive, MrgX1 PAM 12*, RGS4 inh inactive, MrgX1 allo conf inactive, HEK293 Ca flux inactive, HEK293 Ca counter inactive and HEK293 Ca cntr2 inactive.
For CCc1ccc(S(=O)(=O)NC(=S)NC2CCCCC2)cc1 the results were MrgX1 antag inactive, MrgX1 agonist inactive, RGS4 act inactive, MrgX1 PAM 16*, RGS4 inh inactive, MrgX1 allo conf inactive, HEK293 Ca flux inactive, HEK293 Ca counter inactive and HEK293 Ca cntr2 inactive.
`Cc1cc2c(N3CCCCC3C)ncnc2s1` (stereo not given) gave MrgX1 antag inactive, MrgX1 agonist inactive, RGS4 act inactive, MrgX1 PAM 7.1*, RGS4 inh inactive, MrgX1 allo conf inactive, HEK293 Ca flux inactive, HEK293 Ca counter inactive and HEK293 Ca cntr2 inactive.
For COc1ccc(S(=O)(=O)n2nc(OC(C)=O)cc2N(C(C)=O)C(C)=O)cc1 the results were MrgX1 antag inactive, MrgX1 agonist inactive, RGS4 act inactive, MrgX1 PAM 13*, RGS4 inh inactive, MrgX1 allo conf inactive, HEK293 Ca flux inactive, HEK293 Ca counter inactive and HEK293 Ca cntr2 inactive.
`COc1ccc(CCNC(=O)c2c(O)c3ccccc3[nH]c2=O)cc1OC` gave MrgX1 antag inactive, MrgX1 agonist inactive, RGS4 act inactive, MrgX1 PAM inactive and RGS4 inh inactive.

Screening results deposited in PubChem by Johns Hopkins Ion Channel Center.
